Experimental data from different studies.
Protocols differ between the studies behind these lines.
Target: Serine/threonine-protein kinase DCLK1 (DCLK1, Homo sapiens, UniProt O15075)
Sequence (O15075 1-740, as in one of the studies): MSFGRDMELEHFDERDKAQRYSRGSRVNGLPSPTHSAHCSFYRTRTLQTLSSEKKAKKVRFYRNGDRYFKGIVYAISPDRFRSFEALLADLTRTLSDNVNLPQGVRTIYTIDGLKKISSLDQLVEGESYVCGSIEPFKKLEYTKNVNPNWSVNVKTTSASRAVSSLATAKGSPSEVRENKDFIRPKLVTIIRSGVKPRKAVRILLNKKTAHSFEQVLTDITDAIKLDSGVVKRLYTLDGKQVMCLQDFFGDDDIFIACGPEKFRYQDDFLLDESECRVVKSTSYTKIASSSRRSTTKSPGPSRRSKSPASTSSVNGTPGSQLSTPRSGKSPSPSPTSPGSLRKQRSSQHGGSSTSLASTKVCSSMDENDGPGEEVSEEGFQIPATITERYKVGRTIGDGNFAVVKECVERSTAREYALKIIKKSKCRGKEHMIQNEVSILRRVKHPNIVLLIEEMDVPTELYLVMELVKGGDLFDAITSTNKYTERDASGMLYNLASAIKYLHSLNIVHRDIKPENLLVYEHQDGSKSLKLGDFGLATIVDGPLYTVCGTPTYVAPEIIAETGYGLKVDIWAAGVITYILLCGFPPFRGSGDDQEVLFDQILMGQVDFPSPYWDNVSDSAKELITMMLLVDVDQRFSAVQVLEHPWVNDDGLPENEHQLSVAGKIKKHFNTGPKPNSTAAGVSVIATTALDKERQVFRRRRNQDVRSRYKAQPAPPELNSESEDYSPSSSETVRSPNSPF

SMILES | assay | setting | remaining binding [%]
CC(=O)Nc1c(C(C)=O)c(=O)n(C)c2nc(-c3ccc(Cl)cc3Cl)c(-c3ccc(Cl)cc3)cc12 | cell-free assay, competition with immobilised ligand | 1 µM | 100
O=C(NCCCN1CCOCC1)c1ccc(Nc2ncc(Cl)c(-c3ccc(Cl)s3)n2)cc1 | binding, competition with immobilised ligand | 1 µM | 56
CNC(=O)[C@@H]1CC[C@@H](n2c(-c3ccc4cnccc4c3)nc3ccc(C(=O)NCc4cccc(C(N)=O)c4)cc32)C1 | binding, competition with immobilised ligand | 1 µM | 85
O=C(NCCCN1CCOCC1)c1ccc(Nc2nccc(-c3cc4ccccc4s3)n2)cc1 | binding, competition with immobilised ligand | 1 µM | 88
COc1cnc(Nc2cccc(S(N)(=O)=O)c2)nc1N1CCN(c2ccccc2)C(=O)C1 | binding, competition with immobilised ligand | 1 µM | 83
CN(C)c1ncc(F)c(-c2cnn3ncccc23)n1 | binding, competition with immobilised ligand | 1 µM | 61
CC(C)CC(=O)N1CCc2nc(-c3ccc(Br)cc3)nc(N(C)Cc3ccccc3)c2C1 | cell-free assay, competition with immobilised ligand | 0.1 µM | 100
F[C@@H]1CCN(c2nccc(-c3cnn4ncccc34)n2)C1 | binding, competition with immobilised ligand | 1 µM | 82
C[C@@H]1CN(c2ccc3ncc(-c4ccc5[nH]nc(C6CC6)c5c4)n3n2)C[C@H](C)O1 | binding, competition with immobilised ligand | 0.5 µM | 100
C[C@H]1CCN(c2nccc(-c3cnn4ncccc34)n2)C1 | binding, competition with immobilised ligand | 1 µM | 85
CNCc1ccccc1-c1csc([C@H](C)Nc2nc(C)nc3cc(OC)c(OC)cc23)c1 | cell-free assay, competition with immobilised ligand | 1 µM | 87
N[C@@H]1CCN(c2nccc(-c3cnn4ncccc34)n2)C1 | binding, competition with immobilised ligand | 1 µM | 70
CN1CCN(c2cnc3c(C4CCN(C(=O)c5ccc(OC(F)(F)F)cc5N)CC4)ncnc3c2)CC1 | cell-free assay, competition with immobilised ligand | 1 µM | 85
CC1CCCN1c1nccc(-c2cnn3ncccc23)n1 (stereo not shown) | binding, competition with immobilised ligand | 1 µM | 87
Cc1cnc(Nc2ccc(C(=O)N3CCC(N4CCCC4)CC3)cc2)nc1-c1cc2ccccc2s1 | binding, competition with immobilised ligand | 1 µM | 68
CN(CCCC(F)(F)F)c1nccc(-c2cnn3ncccc23)n1 | binding, competition with immobilised ligand | 1 µM | 90
COc1ccc2cc(OCC3(C(=O)O)CN(C(=O)c4ccc(F)cc4)C3)ccc2c1 | cell-free assay, competition with immobilised ligand | 1 µM | 100
FC(F)(F)Oc1cccc(-c2cnc3ccc(-c4ccncc4)nn23)c1 | cell-free assay, competition with immobilised ligand | 5 µM | 69
N#Cc1ccccc1CSc1nnc2c(n1)[nH]c1ccccc12 | binding, competition with immobilised ligand | 10 µM | 100
Cn1nc(C(=O)NCc2ccc(C(=O)O)cc2)cc1-c1ccc2[nH]ccc2c1 | cell-free assay, competition with immobilised ligand | 0.1 µM | 88
O=C(NCC1CCOCC1)c1n[nH]cc1NC(=O)c1c(F)cccc1F | binding, competition with immobilised ligand | 1 µM | 75
Cc1c(NC(=O)c2cc(C(N)=O)nc3cc(F)ccc23)c(C(F)(F)F)nn1Cc1ccc(C#N)cc1 | cell-free assay, competition with immobilised ligand | 1 µM | 85
CCN1CCN(Cc2ccc(C(=O)Nc3ccc(C)c(Oc4ccc5c(c4)CC(=O)N5)c3)cc2C(F)(F)F)CC1 | binding, competition with immobilised ligand | 1 µM | 88
CN(c1nccc(-c2cnn3ncccc23)n1)C1CC1 | binding | 1 µM | 85
CC1=C(C#N)C(c2ccc3c(c2)c(NC(=O)c2ccccc2C)nn3C)C(C#N)=C(C)N1 | cell-free assay, competition with immobilised ligand | 1 µM | 79
